{
  "source": "paper PMC4761526",
  "about": "(Journal of pharmaceutical sciences, 2016)",
  "key": {"MRP2": {"target": "MRP2 (Homo sapiens, UniProt Q92887)", "sequence (Q92887 whole entry)": "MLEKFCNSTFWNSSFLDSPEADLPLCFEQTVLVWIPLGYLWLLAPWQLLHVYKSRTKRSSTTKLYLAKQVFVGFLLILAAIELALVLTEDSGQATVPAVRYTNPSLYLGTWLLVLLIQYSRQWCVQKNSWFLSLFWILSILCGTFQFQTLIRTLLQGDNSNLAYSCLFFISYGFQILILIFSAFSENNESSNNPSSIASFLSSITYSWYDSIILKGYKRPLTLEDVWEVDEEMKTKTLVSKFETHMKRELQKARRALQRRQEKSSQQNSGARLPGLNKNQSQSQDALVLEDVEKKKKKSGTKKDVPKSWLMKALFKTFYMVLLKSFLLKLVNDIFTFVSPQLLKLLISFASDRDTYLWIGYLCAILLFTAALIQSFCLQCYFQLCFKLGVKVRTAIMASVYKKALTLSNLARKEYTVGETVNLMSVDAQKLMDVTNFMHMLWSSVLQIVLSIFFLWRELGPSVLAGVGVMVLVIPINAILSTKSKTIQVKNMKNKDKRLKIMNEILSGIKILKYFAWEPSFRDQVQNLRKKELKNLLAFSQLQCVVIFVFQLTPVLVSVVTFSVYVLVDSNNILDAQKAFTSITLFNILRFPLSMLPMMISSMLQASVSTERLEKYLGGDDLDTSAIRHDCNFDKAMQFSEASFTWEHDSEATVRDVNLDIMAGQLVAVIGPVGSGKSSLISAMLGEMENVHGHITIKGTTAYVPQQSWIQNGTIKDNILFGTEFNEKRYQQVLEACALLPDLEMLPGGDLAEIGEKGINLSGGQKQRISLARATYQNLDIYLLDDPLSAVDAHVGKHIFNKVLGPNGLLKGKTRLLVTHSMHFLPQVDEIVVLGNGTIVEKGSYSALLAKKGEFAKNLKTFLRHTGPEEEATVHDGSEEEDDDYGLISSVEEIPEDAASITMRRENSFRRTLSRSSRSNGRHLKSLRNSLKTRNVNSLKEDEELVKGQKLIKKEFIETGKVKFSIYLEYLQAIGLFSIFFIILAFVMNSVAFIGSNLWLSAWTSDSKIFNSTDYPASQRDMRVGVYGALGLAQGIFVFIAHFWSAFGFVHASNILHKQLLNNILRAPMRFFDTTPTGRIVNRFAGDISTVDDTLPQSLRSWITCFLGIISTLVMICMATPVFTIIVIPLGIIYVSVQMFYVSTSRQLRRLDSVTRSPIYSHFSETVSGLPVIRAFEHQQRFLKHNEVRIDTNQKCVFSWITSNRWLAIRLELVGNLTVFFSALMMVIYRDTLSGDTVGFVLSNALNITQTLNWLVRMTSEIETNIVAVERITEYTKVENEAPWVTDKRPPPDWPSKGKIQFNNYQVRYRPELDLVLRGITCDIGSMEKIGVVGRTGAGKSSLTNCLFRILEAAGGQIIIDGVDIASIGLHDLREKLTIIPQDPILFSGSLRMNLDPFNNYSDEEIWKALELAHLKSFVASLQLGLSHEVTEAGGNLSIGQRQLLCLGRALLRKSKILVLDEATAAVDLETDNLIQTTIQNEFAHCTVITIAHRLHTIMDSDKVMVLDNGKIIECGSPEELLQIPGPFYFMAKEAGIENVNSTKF", "test": "CDF directional", "type": "cell-based"}, "[1]": {"system": "esterase-mediated conversion of CDFA to CDF", "test": "CDFA hydrolysis to CDF by Caco-2 cells", "type": "cell-based, human", "conditions": "100 μM compound", "in_short": "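Caco-2 cells from ATCC, used at passages 35–55, grown in DMEM with 10% FBS, 1% non-essential amino acids, 1 mM sodium pyruvate and 2 mM L-glutamine at 37°C in 5% CO2. CDFA was taken from a 5 mM stock in 1:1 DMSO:ethanol. CDF formation was expressed as specific activity per mg protein under initial-rate conditions, N = 3 per condition.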"}, "MRP2 and/or MRP3": {"system": "MRP2 and/or MRP3", "test": "Net CDF uptake into Caco-2 grown on 24-well plates after CDFA exposure", "type": "cell-based, human", "conditions": "100 μM compound, 30 min with 5 μM CDFA, cells on plastic"}, "[2]": {"system": "genistein conjugative metabolism", "test": "Genistein conjugative metabolism", "type": "in vitro ADME, human"}, "Caco-2 [3]": {"system": "Caco-2", "test": "Lucifer yellow permeability in Caco-2", "type": "in vitro ADME, human", "conditions": "control vs in the presence of 50 μM glyceollin"}, "Caco-2 [4]": {"system": "Caco-2", "test": "Genistein conjugate metabolite excretion from Caco-2", "type": "in vitro ADME, human"}},
  "note": "Several values for one entry are separate records, joined by “and”; a condition that tells them apart may be missing. Equal entries are not always repeated.",
  "data": [
    {"compound": "5 (and 6)-Carboxy-2′,7′-dichloroflourescein [CDF]", "values": [
      {"measurement": "CDF permeability, BA direction vs. AB direction", "setting": "MRP2; control conditions, no inhibitor", "result": "3.7 ± 0.36", "unit": "fold"}
    ]},
    {"compound": "CN(C)C(=O)CCSC(SCCC(=O)O)c1cccc(/C=C/c2ccc3ccc(Cl)cc3n2)c1", "note": "(stereo not drawn) [MK-571]", "values": [
      {"measurement": "rate of esterase-mediated conversion of CDFA to CDF", "setting": "[1]", "result": "did not alter"},
      {"measurement": "CDFA hydrolysis specific activity (initial rate)", "setting": "[1]; 5 μM CDFA, control 6.0", "result": 8.5, "unit": "nM/min/mg protein"},
      {"measurement": "CDF AB directional transport", "setting": "MRP2; 100 μM compound vs control", "result": "statistically significant increase"},
      {"measurement": "CDF BA directional transport", "setting": "MRP2; 100 μM compound vs control", "result": "statistically significant reduction"},
      {"measurement": "CDF cell concentration at the conclusion of the 2-hour incubation", "setting": "MRP2; 100 μM compound, both transport directions", "result": "reduced"},
      {"measurement": "IC50 for reduction of CDF BA/AB permeability ratio", "setting": "MRP2; 10, 30 or 100 μM compound", "result": 22, "unit": "µM"},
      {"measurement": "CDF uptake", "setting": "MRP2 and/or MRP3", "result": "significant reduction"}
    ]},
    {"compound": "O=c1c(-c2ccc(O)cc2)coc2cc(O)cc(O)c12", "note": "[genistein]", "values": [
      {"measurement": "fraction of genistein metabolized to conjugates (Fm), average", "setting": "[2]; control vs 30 μM glyceollin, average of two experiments", "result": "47% ± 10.5% and 47%"}
    ]},
    {"compound": "Lucifer yellow", "values": [
      {"measurement": "lucifer yellow permeability", "setting": "Caco-2 [3]", "result": "0.13 ± 0.035 × 10^-5 cm/s"}
    ]},
    {"compound": "glyceollin", "values": [
      {"measurement": "apical metabolite excretion rate", "setting": "Caco-2 [4]", "result": "6.5 ± 0.61 × 10^-5 nmoles/sec"},
      {"measurement": "intracellular genistein conjugates", "setting": "[2]; Caco-2", "result": "9 ± 2.7", "unit": "pmoles/filter"}
    ]}
  ]
}
